Consider 1 compound from publication PMC4959095 (The Journal of Pharmacology and Experimental Therapeutics, 2016).

Series [1] can be described thus: intravenous pharmacokinetics in rats. The class given is in vivo. To be noted: male, Wistar Hannover, rat, plasma, 0.1 mg/kg. An outline of the steps:
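Jugular vein-cannulated male Wistar Hannover rats (250–300 g; n = 3) got a single i.v. bolus at 1 ml/kg. The native peptide was in 10% propylene glycol/90% 20 mM sodium phosphate, pH 7.4; the analog in 10% SEDDs/90% 20 mM phosphate, pH 5. Serial cannula blood was drawn predose and at 0.033–24 hours. Plasma standard curve ran 0.1–250 ng/ml with 1/x2 linear regression.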

The next series addresses V1a receptor (Homo sapiens, UniProt P37288). In words: V1a receptor functional agonist assay. The class given is cell-based.
Series [2] can be described thus: subcutaneous depot pharmacokinetics in mice. It counts as in vivo, mouse. A digest of the protocol:
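Male C57BL/6J mice (n = 2) got a single s.c. injection (100 µl) in a lipid-based gel depot designed for sustained release over at least 48 hours. Retro-orbital blood was drawn at 0.5, 1, 2, 4, 6 and 24 hours. Plasma standard curves were 0.5–1000 ng/ml (analog) and 0.5–500 ng/ml (native peptide), 1/x2 regression. Free concentrations were derived with fu,p.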

Series [3] in a line: subcutaneous nondepot pharmacokinetics in mice. The class given is in vivo, mouse. An outline of the steps: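 Male C57BL/6J mice (n = 3 per dose) got a single nondepot s.c. injection.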
The target of another series is T1, hOTR (oxytocin receptor) (Homo sapiens, UniProt P30559).
T1 sequence (P30559 1-389): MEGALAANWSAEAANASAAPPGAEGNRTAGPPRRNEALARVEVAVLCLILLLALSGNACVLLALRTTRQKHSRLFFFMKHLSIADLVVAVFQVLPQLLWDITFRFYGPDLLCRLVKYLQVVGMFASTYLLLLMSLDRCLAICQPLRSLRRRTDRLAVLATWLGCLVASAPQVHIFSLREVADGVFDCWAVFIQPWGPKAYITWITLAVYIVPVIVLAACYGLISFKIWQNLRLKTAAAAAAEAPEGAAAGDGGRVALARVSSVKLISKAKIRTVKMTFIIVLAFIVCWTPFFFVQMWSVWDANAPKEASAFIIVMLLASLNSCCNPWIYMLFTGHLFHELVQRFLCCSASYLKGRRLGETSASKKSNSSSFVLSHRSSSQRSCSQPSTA
The class given is cell-based. The following applies: calcium flux, normalized to control responses. On the technique in general: Calcium flux is commonly read through the fluorescence of an indicator in the cells.

Setting [4] is: male, C57BL/6J, mouse, plasma, sc, 20 mg/kg.
Setting [5] is: mice, s.c. 1 mg/kg, nondepot formulation.

Chain of V1a receptor (P37288 whole entry): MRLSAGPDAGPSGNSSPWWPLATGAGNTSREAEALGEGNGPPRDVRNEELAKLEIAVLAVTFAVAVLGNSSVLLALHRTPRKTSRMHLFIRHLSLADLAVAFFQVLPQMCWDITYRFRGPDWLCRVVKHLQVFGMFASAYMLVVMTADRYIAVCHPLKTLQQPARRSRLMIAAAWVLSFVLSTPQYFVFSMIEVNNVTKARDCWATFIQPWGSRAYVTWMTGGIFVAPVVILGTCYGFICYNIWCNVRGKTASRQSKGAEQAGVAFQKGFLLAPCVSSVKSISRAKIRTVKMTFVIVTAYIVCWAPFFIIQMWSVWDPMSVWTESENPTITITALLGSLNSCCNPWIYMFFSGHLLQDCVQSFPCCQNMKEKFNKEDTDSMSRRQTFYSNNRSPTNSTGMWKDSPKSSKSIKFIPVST

As usually defined, the clearance is the rate of elimination divided by the concentration. Read a high clearance as a high capacity for elimination. One may read the half-life as the time needed for the level to fall by half in the phase considered. Higher therefore signals slow loss. As usually defined, the Cmax is the highest concentration seen after dosing. In series [1], `CC[C@H](C)[C@@H]1NC(=O)[C@H](Cc2ccc(O)cc2)NC(=O)[C@@H](N)CSSC[C@@H](C(=O)N2CCC[C@H]2C(=O)N[C@@H](CC(C)C)C(=O)NCC(N)=O)NC(=O)[C@H](CC(N)=O)NC(=O)[C@H](CCC(N)=O)NC1=O` [OT, Oxytocin] showed a clearance of 17.1 mL/min/kg and a half-life of 7.2 min. At V1a receptor, the V1a % agonist is 94 (n = 70) %. In series [2] (setting [4]), this compound showed a Cmax of 65.4 nM and a half-life of 7.3 h. Besides, the “free Cmax” value in series [2] (mice, s.c. 20 mg/kg, depot formulation) is recorded as 58.2 nM. The compound further yielded a Cmax in series [3] (male, C57BL/6J, mouse, plasma, sc, 1 mg/kg) of 216 nM. In series [3] (setting [5]), the “free Cmax” value was found to be 191 nM and the “time of Cmax postdose” value was determined as 0.25 h. Moreover, on hOTR (oxytocin receptor), the OTR % agonist was 100 (n = 70) %.
